Assay results published in ChEMBL document CHEMBL1144254, “Synthesis and SAR of novel 4,5-diarylimidazolines as potent P2X7 receptor antagonists” (Bioorg Med Chem Lett, 2005).

test system: U373 MG; assay: Inhibitory concentration against YOPRO-1 dye uptake in U373MG cells stably expressing human P2X purinoceptor 7 using fluorescence assay; format: functional, cell-based, U-373MG ATCC
Summary of the method: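 U373 cells stably expressing human P2X7 were grown overnight on collagen-coated plates at 35,000 cells/well. They were then preincubated 20 min at 37°C with increasing compound concentrations, in duplicate, in Mg²⁺/Ca²⁺-free HBSS. YO-PRO-1 iodide and then Bz-ATP were added, followed by 1.5 h at 37°C. Fluorescence was read at 485/530 nm against a no-compound control, and IC50 came from a nonlinear sigmoidal fit; means of duplicates, one or two experiments.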

IC50 [nM]	SMILES
70	Clc1ccccc1CCC1=N[C@H](c2ccccc2)[C@H](c2ccccc2)N1
320	c1ccc(C(CC2=N[C@H](c3ccccc3)[C@H](c3ccccc3)N2)c2ccccc2)cc1
70	Cc1ccccc1CCC1=N[C@H](c2ccccc2)[C@H](c2ccccc2)N1
320	Cc1ccccc1CC1=N[C@H](c2ccccc2)[C@H](c2ccccc2)N1
50	c1ccc([C@H]2N=C(C3Cc4ccccc4C3)N[C@H]2c2ccccc2)cc1
110	C[C@H](C1=N[C@H](c2ccccc2)[C@H](c2ccccc2)N1)c1ccccc1
> 1000	c1ccc([C@H]2C[C@@H]2C2=N[C@H](c3ccccc3)[C@H](c3ccccc3)N2)cc1
610	c1ccc(CCCCC2=N[C@H](c3ccccc3)[C@H](c3ccccc3)N2)cc1
80	Cc1ccc(CC2=N[C@H](c3ccccc3)[C@H](c3ccccc3)N2)cc1
240	c1ccc([C@H]2N=C(CC3Cc4ccccc4C3)N[C@H]2c2ccccc2)cc1
120	Fc1ccc(CCC2=N[C@H](c3ccccc3)[C@H](c3ccccc3)N2)cc1F
160	Clc1ccccc1CC1=N[C@H](c2ccccc2)[C@H](c2ccccc2)N1
120	Clc1cccc(CCC2=N[C@H](c3ccccc3)[C@H](c3ccccc3)N2)c1
570	CC(Cc1ccccc1)C1=N[C@H](c2ccccc2)[C@H](c2ccccc2)N1 (some centres not stated)
40	Fc1cccc(CCC2=N[C@H](c3ccccc3)[C@H](c3ccccc3)N2)c1
30	C[C@@H](CC1=N[C@H](c2ccccc2)[C@H](c2ccccc2)N1)c1ccccc1
10	CC(C)(CC1=N[C@H](c2ccccc2)[C@H](c2ccccc2)N1)c1ccccc1
2190	Cc1ccc(CCC2=N[C@H](c3ccccc3)[C@H](c3ccccc3)N2)cc1
80	Fc1ccc(CC2=N[C@H](c3ccccc3)[C@H](c3ccccc3)N2)cc1

IC50 [nM]	SMILES
270	Clc1ccc(CC2=N[C@H](c3ccccc3)[C@H](c3ccccc3)N2)cc1
830	COc1ccccc1CCC1=N[C@H](c2ccccc2)[C@H](c2ccccc2)N1
80	Fc1cccc(CC2=N[C@H](c3ccccc3)[C@H](c3ccccc3)N2)c1
> 3000	COc1ccc(CCC2=N[C@H](c3ccccc3)[C@H](c3ccccc3)N2)cc1
80	c1ccc(CCC2=N[C@H](c3ccccc3)[C@H](c3ccccc3)N2)cc1
> 3000	COc1ccc(CCC2=N[C@H](c3ccccc3)[C@H](c3ccccc3)N2)cc1OC
400	FC(F)(F)c1ccc(CC2=N[C@H](c3ccccc3)[C@H](c3ccccc3)N2)cc1
30	Clc1cccc(CC2=N[C@H](c3ccccc3)[C@H](c3ccccc3)N2)c1
30	Fc1ccc(CC2=N[C@H](c3ccccc3)[C@H](c3ccccc3)N2)cc1F
220	Fc1ccc(CCC2=N[C@H](c3ccccc3)[C@H](c3ccccc3)N2)cc1
540	c1ccc(CCCC2=N[C@H](c3ccccc3)[C@H](c3ccccc3)N2)cc1
3800	c1ccc(C2=N[C@@H](c3ccccc3)[C@@H](c3ccccc3)N2)cc1
> 3000	COc1cccc(CC2=N[C@H](c3ccccc3)[C@H](c3ccccc3)N2)c1OC
580	Fc1ccccc1CC1=N[C@H](c2ccccc2)[C@H](c2ccccc2)N1
1400	Clc1ccc(CCC2=N[C@H](c3ccccc3)[C@H](c3ccccc3)N2)cc1Cl
> 1000	Clc1ccc(CCC2=N[C@H](c3ccccc3)[C@H](c3ccccc3)N2)cc1
160	Fc1ccccc1CCC1=N[C@H](c2ccccc2)[C@H](c2ccccc2)N1
930	Fc1cccc(CC2=N[C@H](c3ccccc3)[C@H](c3ccccc3)N2)c1F
